In PMC9126795 (eBioMedicine, 2022):
Like-named read-outs stand apart in the source and are kept apart here.

Tests used:
[1] = type: in vivo, human
In short: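 Cirrhosis patients (3 per dose level) received a single 4 h IV infusion on Day −7 before the first cycle. Cmax, Tmax, t1/2 and AUC were derived by non-compartmental analysis, with the last concentration extrapolated assuming constant elimination.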

[2] = system: patients with HCV and HBV liver cirrhosis; assay: Ishak; type: in vivo, human
In short: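 Liver biopsies were taken at screening (baseline) and within 2 weeks of the final dose of 280 mg/m²/4 h IV twice weekly for 12 weeks. Three independent pathologists scored slides blinded, using Knodell scoring and Ishak-modified HAI for necroinflammation and fibrosis stage. Thirteen of 15 patients were evaluable; one was excluded for poor sample quality and one discontinued.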

[3] = system: patients with HCV and HBV liver cirrhosis; assay: Child-Pugh; type: in vivo, human; details: 12 weeks after PRI-724 administration
In short: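 Patients with HCV- or HBV-induced cirrhosis (Child–Pugh A or B) received the test compound at 280 mg/m² by 4 h IV infusion twice weekly for 12 weeks. Child–Pugh class and score were assessed at baseline and 12 weeks post-treatment. Fourteen patients were analysed, with one who discontinued excluded.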

[4] = system: patients with HCV and HBV liver cirrhosis; assay: Liver stiffness measure; type: in vivo, human; details: 12 weeks
In short: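 Liver stiffness was measured by FibroScan at baseline and 12 weeks post-treatment in cirrhosis patients. Dosing was 280 mg/m² test compound by 4 h IV infusion twice weekly for 12 weeks. Thirteen patients were analysed, and the change relative to baseline was computed, including the ≥10% decrease subset among Child–Pugh B patients.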

[5] = system: patients with HCV and HBV liver cirrhosis; assay: Collagen proportionate area; type: in vivo, human; details: baseline vs 12 weeks after PRI-724 administration, 280 mg/m^2/4 h
[6] = system: patients with HCV and HBV liver cirrhosis; assay: Serum fibrosis markers; type: in vivo, human; details: before vs 12 weeks after PRI-724 administration
In short: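 As an exploratory endpoint, serum hyaluronic acid and type IV collagen type S were measured before and 12 weeks after a course of 280 mg/m² test compound (4 h IV infusion, twice weekly, 12 weeks). Subjects were patients with HCV/HBV cirrhosis, and mean levels were compared.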

[7] = system: patients with HCV and HBV liver cirrhosis; assay: FIB-4 index, post-hoc analysis; type: in vivo, human; details: before and after administration
In short: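 This post-hoc analysis covered HCV/HBV cirrhosis patients given 280 mg/m² of the test compound by 4 h IV infusion twice weekly for 12 weeks. FIB-4 index was calculated before and after administration.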

[8] = system: patients with HCV and HBV liver cirrhosis; assay: Serum ALB, PT and TBIL; type: in vivo, human; details: 14 patients
[9] = system: murine models of liver fibrosis; details: due to hepatic stellate cell inactivation and macrophage migration; cited from earlier work
[10] = 280mg/m^2/4 h, 12 weeks, 13 patients

Substance: PRI-724
- PRI-724 AUC 0-24h ([1]; 140 mg/m^2/4h, Max): 4660 ng·h/mL
- PRI-724 Cmax ([1]; 140 mg/m^2/4h, Max): 1520 ng/mL
- PRI-724 Tmax ([1]; 140 mg/m^2/4h, Max): 4 h
- PRI-724 AUC 0-24h ([1]; 140 mg/m^2/4h, Mean): 3740 ng·h/mL
- PRI-724 Cmax ([1]; 140 mg/m^2/4h, Mean): 1150 ng/mL
- PRI-724 AUC 0-24h ([1]; 140 mg/m^2/4h, Median): 3770 ng·h/mL
- PRI-724 Cmax ([1]; 140 mg/m^2/4h, Median): 1030 ng/mL
- PRI-724 AUC 0-24h ([1]; 140 mg/m^2/4h, Min): 2790 ng·h/mL
- PRI-724 Cmax ([1]; 140 mg/m^2/4h, Min): 888 ng/mL
- PRI-724 Tmax ([1]; 140 mg/m^2/4h, Min): 1 h
- PRI-724 AUC 0-24h ([1]; 280 mg/m^2/4h, Max): 7500 ng·h/mL
- PRI-724 Cmax ([1]; 280 mg/m^2/4h, Max): 2590 ng/mL
- PRI-724 Tmax ([1]; 280 mg/m^2/4h, Max): 4 h
- PRI-724 AUC 0-24h ([1]; 280 mg/m^2/4h, Mean): 5700 ng·h/mL
- PRI-724 Cmax ([1]; 280 mg/m^2/4h, Mean): 1710 ng/mL
- PRI-724 AUC 0-24h ([1]; 280 mg/m^2/4h, Median): 5960 ng·h/mL
- PRI-724 Cmax ([1]; 280 mg/m^2/4h, Median): 1780 ng/mL
- PRI-724 AUC 0-24h ([1]; 280 mg/m^2/4h, Min): 2650 ng·h/mL
- PRI-724 Cmax ([1]; 280 mg/m^2/4h, Min): 757 ng/mL
- PRI-724 Tmax ([1]; 280 mg/m^2/4h, Min): 1 h
- PRI-724 AUC 0-24h ([1]; 380 mg/m^2/4h, Max): 16000 ng·h/mL
- PRI-724 Cmax ([1]; 380 mg/m^2/4h, Max): 4730 ng/mL
- PRI-724 Tmax ([1]; 380 mg/m^2/4h, Max): 4 h
- PRI-724 AUC 0-24h ([1]; 380 mg/m^2/4h, Mean): 11800 ng·h/mL
- PRI-724 Cmax ([1]; 380 mg/m^2/4h, Mean): 3530 ng/mL
- PRI-724 AUC 0-24h ([1]; 380 mg/m^2/4h, Median): 11900 ng·h/mL
- PRI-724 Cmax ([1]; 380 mg/m^2/4h, Median): 3540 ng/mL
- PRI-724 AUC 0-24h ([1]; 380 mg/m^2/4h, Min): 7940 ng·h/mL
- PRI-724 Cmax ([1]; 380 mg/m^2/4h, Min): 2590 ng/mL
- PRI-724 Tmax ([1]; 380 mg/m^2/4h, Min): 1 h
- Patients with change in Fibrosis score from baseline of 0 [2, 10]: 6
- Patients with change in Fibrosis score from baseline of 1 [2, 10]: 3
- Patients with change in Fibrosis score from baseline of 2 [2, 10]: 1
- Patients with change in Fibrosis score from baseline of -1 [2, 10]: 1
- Patients with change in Fibrosis score from baseline of -2 [2, 10]: 2
- Patients with change in Necroinflammatory score from baseline of 0 [2, 10]: 5
- Patients with change in Necroinflammatory score from baseline of 1 [2, 10]: 2
- Patients with change in Necroinflammatory score from baseline of 2 [2, 10]: 2
- Patients with change in Necroinflammatory score from baseline of -1 [2, 10]: 2
- Patients with change in Necroinflammatory score from baseline of -2 [2, 10]: 2
- Mean activity score ([2]; after 12-week PRI-724 administration): No change was observed
- Change of CP class in the seven patients with CP class B at baseline [3]: two improved to class A, four remained unchanged, and one worsened
- Patients with CP class B whose LSM decreased by ≥10% relative to baseline [4]: four of six patients
- Collagen proportionate area of the whole liver tissue [5]: no statistically significant change was observed
- Serum M2BPGi, mean level [6]: lower relative to baseline levels but not statistically significant
- Serum hyaluronic acid, mean level [6]: no difference in mean levels
- Serum procollagen III peptide, mean level [6]: lower relative to baseline levels but not statistically significant
- Serum type IV collagen type S, mean level [6]: no difference in mean levels
- FIB-4 index [7]: statistically significant decrease
- Serum ALB level [8]: improved from baseline at some time after PRI-724 administration
- Serum TBIL level [8]: improved from baseline at some time after PRI-724 administration
- Anti-fibrotic effect [9]: exhibits anti-fibrotic effects
